# Source: PubChem (Broad Institute)
# RAD54 branch: RAD54 (human) branch migration inhibition | Q92698 | RAD54 Holliday junction branch migration, FAM/BHQ fluorescence | inhibition, % at 10.4 µM | 360,000 tested, 0.14% active | AID 602329;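 active = mean normalized replicate activity at least 40 and at least half of replicates scoring 40 or more; inconclusive = only one of the two criteria met; inactive = mean below 40 and under half of replicates reaching 40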;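 note: 0% = median of neutral control wells and 100% = median of positive control wells; inhibitors cause a drop in the FAM fluorescence signal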
# Target sequence (Q92698 whole entry, looked up): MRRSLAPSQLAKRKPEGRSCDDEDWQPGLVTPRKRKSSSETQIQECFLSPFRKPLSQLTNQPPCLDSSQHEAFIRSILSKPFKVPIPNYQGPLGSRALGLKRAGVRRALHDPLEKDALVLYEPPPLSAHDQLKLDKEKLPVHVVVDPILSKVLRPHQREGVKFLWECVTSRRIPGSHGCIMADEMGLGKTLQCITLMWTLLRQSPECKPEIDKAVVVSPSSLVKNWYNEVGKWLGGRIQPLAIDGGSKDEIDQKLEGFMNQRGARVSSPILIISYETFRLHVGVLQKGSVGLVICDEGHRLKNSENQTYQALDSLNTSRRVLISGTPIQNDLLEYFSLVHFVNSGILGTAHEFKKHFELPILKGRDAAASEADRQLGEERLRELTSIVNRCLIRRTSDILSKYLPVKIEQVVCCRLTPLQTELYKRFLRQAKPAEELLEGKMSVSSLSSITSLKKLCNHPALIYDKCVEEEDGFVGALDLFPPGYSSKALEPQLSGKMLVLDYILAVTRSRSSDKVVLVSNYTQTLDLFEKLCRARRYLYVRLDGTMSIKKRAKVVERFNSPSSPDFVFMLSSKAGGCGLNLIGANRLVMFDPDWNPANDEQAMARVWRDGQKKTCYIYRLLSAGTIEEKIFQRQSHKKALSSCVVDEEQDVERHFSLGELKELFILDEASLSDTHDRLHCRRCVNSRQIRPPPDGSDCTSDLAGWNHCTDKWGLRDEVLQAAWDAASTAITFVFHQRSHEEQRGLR
# Casp6 inh: caspase-6 (human) enzyme inhibition | purified caspase-6, Z-VEID-R110 cleavage fluorescence | inhibition, % at 12.5 µM | P55212 | 350,000 tested, 0.53% active;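 active = mean inhibition across replicates at least about 35%, with every replicate also reaching that limit, limit read from the data; inconclusive = only one of the two criteria met; inactive = neither criterion met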;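 note: 0% = median of neutral control wells and 100% = no fluorescence left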
# S100A4 inh HTS: S100A4-myosin IIA interaction inhibition; P26447; AID 652163; 360,000 tested, 0.14% active; S100A4/TAMRA-MyoIIA peptide fluorescence polarization; inhibition, % at 10.7 µM;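 active = mean inhibition of at least 70% across replicates, with every replicate also reaching that level; inconclusive = mean inhibition reaches 70% but some replicates fall short; inactive = mean inhibition below 70%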
#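 Material: human S100A4 monomer with TAMRA-labelled myosin IIA peptide; buffer or medium: HEPES pH 7.2 with CaCl2, KCl, NaCl, DTT, Triton; compound dosing: one concentration per compound; schedule: 5 min incubation before reading; benchmarks: neutral control DMSO, positive control TFP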
# Xi reactivation: activators of X-chromosome reactivation in mouse fibroblasts. 360,000 tested, 0.055% active. XiGFP mouse fibroblasts, % GFP-positive cells imaging, 3 d; cells co-treated with 5-aza-dC sensitizer; scaled so ellipticine positive control = 100%. activation, % at 7.58 µM;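 active = mean normalized replicate activation at least 10% and every replicate at or above 10%; inconclusive = only one of the two criteria met; inactive = mean below 10% and not all replicates reach 10%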;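 note: 0% = median of on-plate neutral control wells and 100% = ellipticine 6 µM median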
#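 System: 68-5-11 XiGFP fibroblast line; Timing: 3 days compound exposure; Compound dosing: one concentration, pinned; Benchmarks: positive control ellipticine, 6 µM final; Buffer or medium: DMEM containing 5-aza-dC.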
# RAD52 anneal inh: blocks human RAD52 DNA annealing; 360,000 tested, 0.46% active; recombinant RAD52 DNA annealing, FRET fluorescence; inhibition, % at 18.7 µM; P43351; AID 651710;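 active = every replicate showing at least 50% inhibition; inconclusive = mean inhibition at least 50% but not in every replicate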
# AF4-AF9 inh: MLL-AF4/AF9 protein interaction inhibition; inhibition, % at 10 µM; 350,000 tested, 0.47% active; P42568; AlphaScreen, biotin-AF4 peptide binding to FLAG-AF9;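 active = every replicate reaching a set inhibition limit, whatever the replicate mean, cut at about 25% in these data; inconclusive = mean inhibition reaches that limit but some replicates miss it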;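 note: 0% = plate neutral control median and 100% = total signal loss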
# RAD52 DNA ctr: binds DNA, flagging false RAD52 inhibitor hits; shares compounds with RAD52 anneal inh; Salmon sperm DNA/acridine orange FP displacement, DNA binding; AC50, µM; 1,000 tested, 8% active;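 active = fitted half-maximal concentration for signal loss at or below twice the highest dose tested, in every separate run, actives reach about 64 µM in these data; inconclusive = runs disagree, or flat partial signal loss, or poor fit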
# CASP1 counter: selectivity counter-screen: inhibitors of human caspase-1; shares compounds with Casp6 inh; purified caspase-1, Z-YVAD-R110 cleavage fluorescence; activity change, negative = inhibition, % at 35 µM; 100 tested, under 10 active; AID 743289;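 active = compounds lowering fluorescence whose fitted half-maximal concentration is no more than twice their top tested dose; inconclusive = flat fit with 30 to 70% inhibition, or poor fit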
# * = called active by the depositor; i = inactive; u = inconclusive; x = no result shown. Shown are actives, neighbours in structure and some others; about 1.3% of the full set was active somewhere.
SMILES,RAD54 branch,Casp6 inh,S100A4 inh HTS,Xi reactivation,RAD52 anneal inh,AF4-AF9 inh,RAD52 DNA ctr,others
COc1ccc(NC(=O)N(C)C[C@@H]2Oc3ccc(NS(=O)(=O)c4ccc(F)cc4)cc3C(=O)N([C@H](C)CO)C[C@@H]2C)cc1,1,x,11,0,-1,-1,x,
CCCCNC(=O)O[C@H]1C[C@@H]2CCN3C(=O)CCC[C@H]([C@H]1CC)[C@H]23,-1,-3,-1,0,-7,-7,x,
Cc1cc2[nH]c3c(c[n+](C)c4ccccc34)c2cc1C,x,-44,1,0,104*,18,8.5µM*,
O=C([C@H]1[C@H](CO)[C@H]2Cn3c(ccc(-c4ccncc4)c3=O)[C@@H]1N2Cc1cccnc1)N1CCOCC1,-10,0,2,0,-10,-1,x,
COc1ccc2cc3cc(C(=O)NCCN4CCN(Cc5ccccc5)CC4)oc3nc2c1,11,x,x,x,x,x,x,
CO[C@H]1CN(C)C(=O)c2cc(NC(C)=O)ccc2OC[C@@H](C)N(C(=O)CC2CC2)C[C@H]1C,-20,56*,-13,0,20,12,x,CASP1 counter=-8
Clc1ccc2[nH]c3c(c2c1)CNCC3,11,-27,0,0,65*,-5,i,
O=c1cc2c(=O)oc3cc(O)c(O)oc3c2c(O)c1O,-17,95*,-4,0,-17,-8,x,CASP1 counter=-8
Cc1cc(C(=O)NC2CCC(C)CC2)c(C)o1 (stereo not given),2,1,0,0,-12,0,x,
CCOC(=O)CCc1c(C)nc(SCc2ccc(C(=O)O)cc2)c(C#N)c1C,2,1,-6,0,96*,-9,i,
CC#CC[N+](C)(C)CCCCCCCC,-12,-3,0,0,-6,-2,x,
O=C(Nc1ccc(S(=O)(=O)Nc2cnc3ccccc3n2)cc1)c1ccc(Cl)c([N+](=O)[O-])c1,3,62*,3,0,-31,-2,x,CASP1 counter=-4
CN1C(=O)c2cc(NC(=O)Nc3ccc(Cl)cc3)ccc2OC[C@H]2O[C@@H](CC(=O)NCCN3CCCCC3)CC[C@H]21,15,-2,6,0,41,6,x,
Cc1noc(C)c1S(=O)(=O)Nc1ccc2c(c1)C(=O)N([C@@H](C)CO)C[C@H](C)[C@@H](CN(C)S(=O)(=O)c1cccs1)OCCCC[C@@H](C)O2,-7,x,x,0,x,x,x,
CC(=O)Nc1cccc(N/C(N)=N/c2nc(C)cc(C)n2)c1,x,3,0,0,57*,0,i,
COc1ccc(OCC(=O)Nc2ccc(N3CCCCC3)cc2)cc1,x,1,0,0,-8,-2,x,
O=C(O)CCNc1nc(-c2ccccc2)nc2ccccc12,3,x,x,x,x,x,x,
CC(C)NC(=O)Nc1ccc2c(c1)CC(=O)N([C@@H](C)CO)C[C@@H](C)[C@H](CN(C)C(=O)Nc1ccc(C(F)(F)F)cc1)O2,5,1,10,0,8,-1,x,
O=C1NC(=O)C(=Cc2ccccc2[N+](=O)[O-])S1,2,67*,-6,0,-15,1,x,CASP1 counter=4
COc1ccc(C2=Nn3c(nnc3-c3ccccc3F)SC2)cc1OC1CCCC1,8,1,-1,0,-9,11,i,
CN(C)CCNC(=O)c1cccc(-c2cnc3c(NC=O)cc(/C=C/c4ccccc4)cn23)c1,18,-65,-9,0,80*,34*,i,
C[C@@H]1CN([C@@H](C)CO)C(=O)c2cccc(NC(=O)c3nc4ccccc4s3)c2O[C@@H]1CN(C)C(=O)Nc1ccccc1,1,0,1,-1,29,7,x,
O=C1c2cccc3cc([N+](=O)[O-])cc(c23)C(=O)N1/N=C/c1ccc(O)cc1O,x,-1,-2,0,-5,2,x,
CN(C)CCCNc1cc(O)c2ncccc2c1,-1,87*,26,0,70*,76*,i,CASP1 counter=6
FC(F)(F)c1ccc2c(c1)nc1n2CCCC1,-8,x,x,x,x,x,x,
SMILES,RAD54 branch,Casp6 inh,S100A4 inh HTS,Xi reactivation,RAD52 anneal inh,AF4-AF9 inh,RAD52 DNA ctr,others
CCOc1cc2[nH]c(=S)n(Cc3ccc(C(=O)NCCN(CC)CC)cc3)c(=O)c2cc1OCC,45,-14,-4,0,53*,-1,i,
CN(C)CC/C=C1\c2ccccc2Sc2cc(F)c(Cl)cc21,x,-8,-1,0,63*,28*,i,
CN(C)CCN(C)Cc1ccccc1Sc1cccc2ccccc12,12,-2,2,0,52*,36*,i,
Cn1cnnc1SCC(=O)Nc1ncc([N+](=O)[O-])s1,1,39*,-2,0,-25,-6,x,CASP1 counter=-4
CC(C)(C)c1ccc(NC(=O)COC(=O)c2ccc([N+](=O)[O-])s2)cc1,-3,x,x,0,x,x,x,CASP1 counter=-9
O=C(CCOc1ccccc1)N1CCN(S(=O)(=O)c2cccs2)CC1,4,x,x,x,x,x,x,
COc1cc(NC(C)CCCN)c2ncccc2c1 (stereo not given),27,91*,19,0,84*,31*,i,CASP1 counter=1
O=C(COC(=O)c1ccc([N+](=O)[O-])s1)Nc1ccccc1,9,x,x,x,x,x,x,CASP1 counter=0
Cc1cc(N2CCN(C)CC2)nc2ccc(NC(=S)N3CCN(c4ccccn4)CC3)cc12,x,-24,1,0,71*,16,i,
CC(=O)c1ccc(-c2cnc3c(NC=O)cc(-c4ccc(N5CCN(C)CC5)cc4)cn23)cc1,35,-32,-3,0,67*,12,i,
O=C(COC(=O)c1ccc([N+](=O)[O-])s1)Nc1cccc(S(=O)(=O)NC2=NCCCCC2)c1,x,98*,-1,0,-11,-27,x,CASP1 counter=13
C[C@@H]1CN([C@@H](C)CO)C(=O)c2cc(NC(=O)Nc3ccc(F)cc3)ccc2O[C@@H]1CN(C)Cc1ccc(C(=O)O)cc1,-2,-3,-21,-1,9,-3,x,
Cc1noc(C)c1S(=O)(=O)Nc1ccc2c(c1)C(=O)N([C@H](C)CO)C[C@H](C)[C@@H](CN(C)C(=O)c1ccccc1)OCCCC[C@H](C)O2,10,0,-3,1,8,-6,x,
O=C(OCc1nnc(-c2ccccc2)o1)c1ccc([N+](=O)[O-])s1,5,99*,1,0,-14,2,x,CASP1 counter=1
C[C@@H]1CN([C@@H](C)CO)C(=O)Cc2cc(NC(=O)CCN3CCOCC3)ccc2O[C@@H]1CN(C)Cc1ccncc1,-10,6,19,0,-10,1,x,
C[C@@H]1CN([C@@H](C)CO)C(=O)c2cccc(NC(=O)CCCCCC(=O)Nc3ccccc3N)c2O[C@@H]1CN(C)S(=O)(=O)c1cccs1,x,1,7,-1,-11,-1,x,
